The text below walks through data of ChEMBL document CHEMBL5329183, “Naphthylthiazoles: a class of broad-spectrum antifungals” (RSC Med Chem, 2023).

What all share (assay type): ADME, organism-based
Holding throughout (details): in vivo

Data set [1] in a line: Cmax in Sprague-Dawley rat at 25 mg/kg, po administered as single dose by LC/MS/MS analysis. Also on record: dose 25 mg/kg, route po. Summed up: (§1)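 Male naïve Sprague–Dawley rats (n=3) received a single 25 mg kg−1 oral gavage dose in 5% ethanol/45% PEG 400/50% water. EDTA-K2 blood was sampled over 24 h post-dose. Plasma levels were measured by LC/MS/MS after acetonitrile protein precipitation, and parameters came from two-compartment analysis.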

A short description of data set [2]: Tmax in Sprague-Dawley rat at 25 mg/kg, po administered as single dose by LC/MS/MS analysis. An outline of the steps:
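Male naïve Sprague–Dawley rats (n = 3) received a single 25 mg kg−1 dose by oral gavage in 5% ethanol/45% PEG 400/50% water. EDTA-K2 blood was sampled over 24 h. Plasma levels were measured by LC/MS/MS after acetonitrile protein precipitation, and parameters came from two-compartment analysis.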

The nature of data set [3]: Plasma concentration in Sprague-Dawley rat at 25 mg/kg, po administered as single dose and measured within few minutes by LC/MS/MS analysis. An outline of the steps:
as §1

Structures are written as SMILES.

As usually defined, the Cmax is the maximum level reached in the sampled fluid or tissue. For orientation: Tmax means the time from dosing to the highest level. With `Cc1nc(-c2ccc3ccccc3c2)sc1-c1nnc(N[C@@H]2CCCC[C@H]2N)o1` (relative stereo), the Cmax in data set [1] came out at 9400 ng/mL. In addition, the Tmax in data set [2] is 3 h. The molecule also registered a Cp in data set [3] of 1000 ng/mL.
